Reference: ChEMBL document CHEMBL1122331, “Conformational effects on the activity of drugs. 10. Synthesis, conformation, and pharmacological properties of 1-(2,5-dimethoxyphenyl)-2-aminoethanols and their morpholine analogues” (J Med Chem, 1983)

Experiments:
[1] = molecular target: T1, Adrenergic receptor alpha-1 (Rattus norvegicus, UniProt P15823+P23944+P43140); test: (§1) Tested for Alpha adrenergic receptor antagonistic activity on isolated rat vas deferens; assay type: functional, tissue-based
T1 sequence (P15823 whole entry): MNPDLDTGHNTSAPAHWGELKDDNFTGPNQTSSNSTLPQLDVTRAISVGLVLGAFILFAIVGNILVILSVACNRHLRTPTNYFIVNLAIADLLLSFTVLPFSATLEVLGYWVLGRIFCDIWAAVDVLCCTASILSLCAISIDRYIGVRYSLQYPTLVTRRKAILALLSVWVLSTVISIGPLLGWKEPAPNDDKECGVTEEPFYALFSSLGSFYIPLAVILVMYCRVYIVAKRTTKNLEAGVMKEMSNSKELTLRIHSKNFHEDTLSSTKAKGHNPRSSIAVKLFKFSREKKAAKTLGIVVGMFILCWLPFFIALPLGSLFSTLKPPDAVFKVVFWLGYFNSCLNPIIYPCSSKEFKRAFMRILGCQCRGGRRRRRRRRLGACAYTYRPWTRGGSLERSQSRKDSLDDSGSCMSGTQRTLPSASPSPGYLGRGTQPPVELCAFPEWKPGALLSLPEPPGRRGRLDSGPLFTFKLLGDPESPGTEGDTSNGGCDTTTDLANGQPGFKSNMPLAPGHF
T1 sequence (P23944 whole entry): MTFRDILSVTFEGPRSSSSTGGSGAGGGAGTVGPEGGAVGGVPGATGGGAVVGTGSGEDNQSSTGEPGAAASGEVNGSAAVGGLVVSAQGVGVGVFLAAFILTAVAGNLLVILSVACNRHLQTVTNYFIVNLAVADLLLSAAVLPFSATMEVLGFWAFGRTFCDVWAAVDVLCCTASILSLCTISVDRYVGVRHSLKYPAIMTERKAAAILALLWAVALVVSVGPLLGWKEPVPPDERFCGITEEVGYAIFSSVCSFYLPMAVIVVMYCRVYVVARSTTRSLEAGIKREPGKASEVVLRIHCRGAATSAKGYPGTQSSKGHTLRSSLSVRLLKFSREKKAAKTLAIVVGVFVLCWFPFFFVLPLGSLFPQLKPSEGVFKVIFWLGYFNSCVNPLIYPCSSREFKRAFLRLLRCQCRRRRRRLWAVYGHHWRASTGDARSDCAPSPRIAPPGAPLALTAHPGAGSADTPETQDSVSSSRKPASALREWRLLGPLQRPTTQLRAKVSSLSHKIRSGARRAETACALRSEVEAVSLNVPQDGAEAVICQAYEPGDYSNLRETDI
T1 sequence (P43140 whole entry): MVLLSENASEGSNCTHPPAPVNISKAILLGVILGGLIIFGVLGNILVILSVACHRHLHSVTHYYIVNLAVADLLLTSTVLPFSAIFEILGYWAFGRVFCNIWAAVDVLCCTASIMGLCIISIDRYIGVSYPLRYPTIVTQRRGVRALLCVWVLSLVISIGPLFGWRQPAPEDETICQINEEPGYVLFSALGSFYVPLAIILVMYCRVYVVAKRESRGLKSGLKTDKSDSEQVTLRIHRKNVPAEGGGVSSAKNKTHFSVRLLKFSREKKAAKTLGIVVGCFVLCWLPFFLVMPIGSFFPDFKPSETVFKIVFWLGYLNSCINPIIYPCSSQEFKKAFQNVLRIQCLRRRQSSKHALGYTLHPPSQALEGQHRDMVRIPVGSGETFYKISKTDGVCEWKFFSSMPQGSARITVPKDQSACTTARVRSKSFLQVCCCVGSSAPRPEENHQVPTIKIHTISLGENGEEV
Procedure, shortened: (§2)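 Isolated rat vas deferens; contractions recorded isometrically with a force-displacement transducer.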

[2] = molecular target: T2, Adrenergic receptor alpha-1 (Rattus norvegicus) (UniProt P15823+P23944+P43140); test: as §1; assay type: functional, tissue-based; procedure, shortened: as §2
[3] = molecular target: T2, Adrenergic receptor alpha-1 (Rattus norvegicus); settings: Vas deferens
[4] = molecular target: T2, Adrenergic receptor alpha-1 (Rattus norvegicus); settings: Vas deferens; remark: listed apart in the source
[5] = molecular target: T3, Adrenergic receptor beta (Homo sapiens, UniProt P08588+P07550+P13945); settings: Cavia porcellus
[6] = molecular target: T3, Adrenergic receptor beta; test: Inhibition of beta adrenergic receptor on isolated guinea pig atria against isoprenaline at 4E-8M; parameters: species or system Cavia porcellus; settings: target entry is the homologue from another species
[7] = molecular target: T1, Adrenergic receptor alpha-1; test: (§3) Tested for alpha adrenergic receptor agonistic activity on isolated rat vas deferens; assay type: functional, tissue-based; procedure, shortened: as §2
[8] = molecular target: T2, Adrenergic receptor alpha-1 (Rattus norvegicus); test: as §3; assay type: functional, tissue-based; procedure, shortened: as §2

Molecule COc1ccc(OC)c(C2CNCCO2)c1 (stereo not drawn) has a pA2 [1] of 3.4, a pA2-pA10 [2] of 0.45 and a pA10 [2] of 2.95.

Work on COc1ccc(OC)c(C2CN(C(C)C)CCO2)c1 (stereo not drawn) yielded a pA2 [1] of 3.14, a pA2-pA10 [2] of 0.19 and a pA10 [2] of 2.95.

With COc1ccc(OC)c(C(O)CN)c1 (stereo not drawn) [DESGLYMIDODRINE] the pA2 [1] was 4.04, the pD2 [3] was 5.15 and the pD10 [4] was 6. For the same molecule, the pA2-pA10 [2] was 0.74 and the pA10 [2] was 3.3.

For COc1ccc(OC)c(C2CN(C)CCO2)c1 (stereo not drawn), the pA2 [1] was 3.61, the pA2-pA10 [2] was 0.76 and the pA10 [2] was 2.85.

In the case of COc1ccc(OC)c(C(O)CNC(C)C)c1 (stereo not drawn), the pA10 [5] is reported as 4.08, the pA2 [6] is reported as 4.77 and the pA2-pA10 [2] is reported as 0.26. For the same molecule, the pA10 [2] was 2.48.

In the case of COc1ccc(OC)c(C(O)C(C)N)c1 (stereo not drawn), the pD2 [3] is reported as 4.42 and the pD10 [4] is reported as 5.61.

Molecule COc1ccc(OC)c(C2OCCNC2C)c1 (stereo not drawn) has a pA2 [1] of 3.48, a pA2-pA10 [2] of 0.27 and a pA10 [2] of 3.2.

In the case of CNCC(O)c1cc(OC)ccc1OC (stereo not drawn), the pA2 [7] is reported as 3.91, the pA10 [8] is reported as 3.16 and the pD2 [8] is reported as 5.22. The pD10 [8] was 6.07.

With Cc1ccc(N(CC2=NCCN2)c2cccc(O)c2)cc1 the pA10 [8] was 6.02.
